Bioassay records: PubChem, Broad Institute
Sampled rows, rich in hits. Any-hit rate of the full collection: about 2%.
dFosB activator – activators of delta FosB homodimer, primary screen, biochemical, fluorescence polarization, TAMRA-CDK5 oligo, single point; purified delta FosB; percent of positive-control signal above neutral wells; activation, % at 25 µM; actives 0.99% (n = 340,000); AID 493131, 2011;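 active means mean activation above about 17%, with every replicate also reaching it, limit read from the data, passing the limit was not always enough; inconclusive means only one of the two conditions met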
SR-BI DiI-HDL act – activators of SR-BI mediated DiI-HDL uptake, primary screen, ldlA[mSR-BI] CHO cells, DiI fluorescence; activation, % at 12.5 µM; 3 h; 100 = double the neutral-control signal; actives 0.096% (n = 320,000); AID 504775, 2011;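 active means mean replicate activation of at least 60% and every replicate at or above 60%; inconclusive means mean or all-replicate condition met, but not both; inactive means mean below 60% and not all replicates reaching 60%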;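 further: 0% = median plate neutral-control signal and 100% = twice that signal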
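System: CHO ldlA[mSR-BI] cells / Medium: HEPES-buffered (25 mM, pH 7.4) F12 plus 0.5% BSA / Probe or stimulus: labelled HDL, 10 µg/mL / Doses: single compound concentration, delivered by pin transfer / Schedule: 3 h, 37 °C / Measured by: DiI fluorescence, bottom read / Measure: cell-associated DiI fluorescence as measure of HDL uptake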
SR-BI HDL uptake – inhibitors of SR-BI mediated HDL lipid uptake, primary screen, ldlA[mSR-BI] cells, fluorescence, single point; Scavenger receptor class B member 1 (Mus musculus), Q61009; ldlA[mSR-BI] CHO cells, DiI-HDL uptake fluorescence, 3 h; inhibition, % at 12.5 µM; actives 0.96% (n = 320,000); AID 488896, 2010;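 active means mean replicate inhibition of at least 70% and a set share of replicates each scoring 70 or more; inconclusive means meets just one of the two criteria; inactive means fails both criteria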;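 further: 0% = median of neutral control wells and 100% = median of positive control wells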
Target sequence (Q61009 whole entry, looked up): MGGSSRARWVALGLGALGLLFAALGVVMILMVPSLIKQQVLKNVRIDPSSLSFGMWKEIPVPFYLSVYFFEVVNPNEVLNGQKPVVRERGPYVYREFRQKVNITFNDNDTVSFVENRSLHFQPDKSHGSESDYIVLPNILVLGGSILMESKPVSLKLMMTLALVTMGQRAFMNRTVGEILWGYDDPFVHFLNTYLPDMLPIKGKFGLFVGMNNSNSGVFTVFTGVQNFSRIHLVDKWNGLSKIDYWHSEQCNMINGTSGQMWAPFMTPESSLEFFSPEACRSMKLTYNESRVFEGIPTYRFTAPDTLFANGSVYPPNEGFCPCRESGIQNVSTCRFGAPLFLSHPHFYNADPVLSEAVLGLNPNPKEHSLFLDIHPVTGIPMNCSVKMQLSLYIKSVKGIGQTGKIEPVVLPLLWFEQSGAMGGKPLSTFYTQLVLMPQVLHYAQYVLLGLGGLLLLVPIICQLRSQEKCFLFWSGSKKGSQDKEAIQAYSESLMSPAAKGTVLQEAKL
CDK5 inh – inhibitors of human CDK5/p35 kinase, primary screen, biochemical, single concentration. Cyclin-dependent kinase 5 (Homo sapiens) + Cyclin-dependent kinase 5 activator 1 (Homo …. Recombinant CDK5/p35, ADP-Glo luminescence, 60 min. inhibition, % at 10 µM. actives 0.01% (n = 330,000);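 active means highest replicate inhibition of at least 50% and at least 75% of replicates reaching 50%; inconclusive means only one of the two criteria met; inactive means both criteria failed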;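 further: plate controls were DMSO neutral control for no effect and GW8510 at 10 µM for full effect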
Numbers without * were called inactive; ? = inconclusive; . = not tested or not shown; + = active, no number.

SMILES	dFosB activator	SR-BI DiI-HDL act	SR-BI HDL uptake	CDK5 inh
O=C(N/N=C/c1c(O)n(C2CCCCC2)c(=S)[nH]c1=O)c1ccccc1	-1	-15	15	-10
O=C1NC(=O)C(=Cc2ccc(-c3cc(Cl)ccc3[N+](=O)[O-])o2)C(=O)N1	-5	-13	13	1
Cc1nc2ccccc2c(=O)n1/N=C/c1cc(Br)cc(Br)c1O	-13	-85	85*	-1
CCCCC(=O)N/N=C/c1c(O)n(Cc2ccco2)c(=O)[nH]c1=O	8	31	-31	-2
COc1ccc(CCn2c(O)c(C=Nc3ccc(NC(C)=O)cc3)c(=O)[nH]c2=O)cc1OC	23*	16	-16	0
O=c1[nH]c(=S)n(Cc2ccc(F)cc2)c(O)c1C=NCc1ccc2c(c1)OCO2	40*	5	-5	0
COC(=O)C1=C(c2cccc(OC)c2OC)C[C@@H]2CC[C@H]1N2C(=O)NCCCOC(C)C	1	11	-11	2
Cc1cccc(C2=NCC(=O)N(CC(=O)NCc3ccco3)c3sc4c(c32)CCCC4)c1	-6	-77	77*	0
Nc1ccc2ccc3cccc[n+]3c2c1	32*	19	-19	0
C[n+]1c(-c2ccccc2)c2cc(N)ccc2c2ccc(N)cc21	-221	-5	5	5
CC[N+](C)(CC)CCCCOc1ccc2c(c1)C(=O)c1cc(OCCCC[N+](C)(CC)CC)ccc1-2	49*	-4	4	-3
Cc1nc2ccccc2c(=O)n1-c1ccc(Br)cn1	3	0	0	1
Cc1ccccc1C(=O)N1CC1C (stereo not drawn)	5	20	-20	0
O=C(CNC(=O)c1ccc(Br)cc1)Nc1ccc(Br)cc1C(=O)c1ccccc1	-17	9	-9	-1
Cc1c2ccncc2c(C)c2c1[nH]c1ccccc12	55*	-1	3	2
CCN(CC)C(=O)c1ccc(NC(=O)c2ccc(-c3nn(C)c(=O)c4ccccc34)cc2)cc1	-16	-81	81*	-5
COC(=O)C1=C(c2ccc3ccccc3c2)C[C@@H]2CC[C@H]1N2C(=O)NCCNC(C)=O	3	22	-22	0
CC(C)N1CC=C(c2c[nH]c3ccccc23)CC1	-5	32	-32	0
CC1(C)CC(=O)C2=C(C1)NC(=O)C21C(C(=O)OC(C)(C)C)=C(N)Oc2ccc(Br)cc21 (stereo not drawn)	-19	38	-38	-4
CN1CCN(c2ccc(N)cc2)CC1	?	-1	1	1
O=C(N/N=C/c1c(O)n(Cc2ccco2)c(=O)[nH]c1=O)c1ccccc1O	-4	-80	80*	-4
CC(=O)c1cc(C(C)=O)c(C)[n+](C)c1C	3	20	-20	-1
O=C1NC(=O)C(=Cc2ccc(-c3ccccc3[N+](=O)[O-])o2)C(=O)N1	-9	-77	77*	1
CCCCn1c(O)c(/C(C)=N/NC(=O)Nc2ccccc2)c(=O)[nH]c1=O	1	8	-8	0
N#CCN1CCN(c2ccc(C(F)(F)F)cc2)CC1	8	17	-17	0
SMILES	dFosB activator	SR-BI DiI-HDL act	SR-BI HDL uptake	CDK5 inh
CCCCOC(=O)c1ccccc1C(=O)OCc1ccccc1	-5	-14	14	-3
COc1ccc(C2=NCC(=O)N(CC(=O)NCc3ccco3)c3sc4c(c32)CCCC4)cc1	-12	-27	27	3
CN1CCC(N(C)c2nc(-c3ccc([N+](=O)[O-])cc3)nc3ccccc23)CC1	30*	-39	39	2
COc1cc(C(=O)NN=Cc2ccc(N(CCCl)CCCl)cc2)cc(OC)c1OC	-10	-76	76*	-1
COc1ccc(CN2C(=O)NC(=O)/C(=C/c3ccc(OC)c(OC)c3OC)C2=O)cc1	-1	380*	-380	0
O=C1Nc2ccccc2/C1=C/c1nc2ccccc2c(=O)n1-c1ccc(O)cc1	-19	-46	46	-2
O=c1c(C=NCCN2CCNCC2)c(O)n(C2CCCCC2)c(=O)n1C1CCCCC1	41*	53	-53	1
Cc1cc(N(CCCl)CCCl)ccc1C=Cc1ccncn1	-8	-76	76*	1
CN(C)CCN=Cc1c(O)n(Cc2ccc3c(c2)OCO3)c(=S)[nH]c1=O	-5	5	-5	0
CC12CCC3C(CC=C4CC(O)CCC43C)C1C/C(=C\c1cccc(F)c1)C2=O (stereo not drawn)	-7	24	-3	4
Nc1cccc2c1Cc1cc([N+](=O)[O-])ccc1-2	1	-19	19	0
O=C(c1cc2cc(Br)ccc2[nH]1)N1CCC2(CC1)OCCO2	-8	424*	-424	-2
CN1CCN(c2ccc(N)c(N3CCN(C)CC3)c2)CC1	56*	10	-10	3
O=C(N/N=C/c1c(O)n(C2CCCCC2)c(=S)[nH]c1=O)c1ccccc1O	8	-130	130*	-1
CC1=Nc2cc(C(=O)N3CCC4(CC3)OCCO4)ccc2Sc2ccc(Cl)cc21	-4	-19	19	.
O=C1Nc2ccccc2/C1=C/c1cnc[nH]1	7	17	-17	102*
CCCCn1c(=O)c(C(=O)Nc2ccsc2C(=O)OC)c(O)c2ccccc21	4	-24	24	1
CC(C)c1ccc(-n2c(O)c(/C=N/NC(=O)c3ccccc3O)c(=O)[nH]c2=S)cc1	-1	-107	107*	2
COc1ccc2c(c1)/C(=C/c1cnc[nH]1)C(=O)N2	0	12	-12	+
S=C(N1CCCCCC1)N1CC1	-1	12	-12	-2
COc1cc(C(=O)Nc2ccc(Br)cc2C(=O)c2ccccc2)cc(OC)c1OC	-12	-81	81*	1
COc1ccc(-n2c(/C=C3\C(=O)Nc4ccccc43)nc3ccccc3c2=O)cc1	-10	-45	45	1
NC(Cc1ccc(O)cc1)C(=O)NN=Cc1ccc(N(CCCl)CCCl)cc1 (stereo not drawn)	32*	-25	25	1
CC(=O)O[C@H]1CC[C@@]2(C)C(=CC(=O)C3C2CC[C@@]2(C)C3C[C@H](OC(C)=O)[C@@H]2OC(C)=O)C1 (stereo partly drawn)	3	66*	-66	0
O=S1(=O)N(CCN2CC=C(c3c[nH]c4cc(F)ccc34)CC2)c2cccc3c2N1CCC3	?	-79	79*	-1
CCN(CC)P(=O)(NC(=O)C(Cl)(Cl)Cl)N(CC)CC.[Cl-].[Cl-].[Cl-].[Nd+3]	41*	29	-29	0
N#Cc1ccccc1OCC(=O)N1CCN(CC(=O)Nc2ccc(F)cc2)CC1	-7	2	-2	-1
